In the library only some 1.7% were active in any assay of this set; here they are far more common.
DNMT1 inh: human DNMT1 methyltransferase inhibitors, primary screen, biochemical, molecular beacon, fluorescence, HinP1I cleavage, uHTS; 0.83% of 360,000 active; AID 588458, 2011; inhibition (reported as % activation of signal), % at 10 µM; in the data active means inhibition above about 50%
LMPTP block: LMPTP phosphatase inhibitors, primary screen, biochemical, fluorescence intensity, uHTS; Low molecular weight phosphotyrosine protein phosphatase (Homo sapiens), P24666; recombinant LMPTP-A, OMFP fluorogenic substrate; inhibition, % at 20 µM; 0.22% of 360,000 active; AID 651560, 2012;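 active means compounds that cut the enzyme signal by at least half of the control window in the single-dose screen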;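 further: plate controls were DMSO wells with enzyme plus substrate for no effect and substrate without enzyme for full effect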
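Assay system: LMPTP-A, protein tyrosine phosphatase of low molecular weight / Medium: pH 6.0 Bis-Tris buffer with DTT and Triton X-100 / Schedule: 50 min enzyme reaction at room temperature, protected from light / Measured by: endpoint fluorescence intensity from OMFP dephosphorylation / Read-out basis: % inhibition relative to no-enzyme and uninhibited control wells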
SUMO1 PPI mod: modulators of SUMO1 protein-protein interactions, primary screen, biochemical, uHTS; inhibition, % at 20 µM; 0.33% of 360,000 active; SUMO1 binding to a labelled peptide, TR-FRET, 1 h; AID 602429, 2012; in the data active means inhibition above about 37%
STEP inh: STEP phosphatase inhibitors, primary screen, biochemical, fluorescence intensity, uHTS; inhibition, % at 20 µM; Tyrosine-protein phosphatase non-receptor type 5 (Homo sapiens), P54829; recombinant STEP, OMFP fluorogenic substrate; AID 588621, 2011; 0.25% of 360,000 active;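 active means inhibition at 20 µM, scaled per plate between control wells, above about 37%, limit read from the data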;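 further: 0% = DMSO with enzyme and substrate and 100% = substrate only without enzyme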
Target sequence (P54829 whole entry, looked up): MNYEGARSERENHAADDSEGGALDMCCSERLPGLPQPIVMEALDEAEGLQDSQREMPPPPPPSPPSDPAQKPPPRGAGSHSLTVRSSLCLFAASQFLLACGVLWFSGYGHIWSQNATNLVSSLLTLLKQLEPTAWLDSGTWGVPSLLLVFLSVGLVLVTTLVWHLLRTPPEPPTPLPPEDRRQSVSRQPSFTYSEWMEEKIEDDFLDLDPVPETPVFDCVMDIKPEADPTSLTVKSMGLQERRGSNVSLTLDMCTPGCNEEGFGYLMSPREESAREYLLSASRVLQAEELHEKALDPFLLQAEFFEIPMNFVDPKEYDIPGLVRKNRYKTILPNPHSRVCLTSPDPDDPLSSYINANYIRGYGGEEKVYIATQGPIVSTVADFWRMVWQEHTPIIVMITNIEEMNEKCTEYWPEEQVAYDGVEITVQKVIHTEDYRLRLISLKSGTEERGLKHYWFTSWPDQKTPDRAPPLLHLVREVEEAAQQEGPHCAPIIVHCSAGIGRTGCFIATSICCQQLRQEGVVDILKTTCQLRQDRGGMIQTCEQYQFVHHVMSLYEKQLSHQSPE
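Assay system: isolated STEP enzyme. Buffer or medium: pH 6.0 Bis-Tris with DTT and Tween 20. Also added: fluorogenic phosphatase substrate OMFP at 25 µM final. Dosing: 20 µM, 1% DMSO. Timing: 20 min reaction, room temperature, in the dark. Measured by: fluorescence intensity, excitation 480 nm, emission 540 nm. Evaluation: normalized % inhibition.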
Scp1 inh: Scp-1 phosphatase inhibitors, primary screen, biochemical, colorimetric, uHTS | Carboxy-terminal domain RNA polymerase II polypeptide A small phosphatase 1 (Homo … | Recombinant Scp1, phosphopeptide, malachite green phosphate absorbance | inhibition, % at 20 µM | 0.88% of 340,000 active;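 active means inhibition above about 50% at 20 µM, limit read from the data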;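 further: plate controls were DMSO wells with enzyme for no effect and wells lacking enzyme for full effect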
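System: SCP-1 catalytic domain; Reagent: Phospho 17-mer peptide substrate; Doses: one concentration, 20 µM, with 1.0% DMSO; Incubation: 45 min room-temperature reaction, 5 min colour, 30 min stabiliser; Signal: Phosphate-binding colour reagent, absorbance read at 630 nm.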
STEP conf: STEP phosphatase inhibitor hit confirmation, biochemical, fluorescence intensity, single concentration; inhibition, % at 20 µM; recombinant STEP, OMFP fluorogenic substrate; shares compounds with STEP inh; 32% of 520 active; call rule not given here;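 further: 0% = enzyme with substrate plus DMSO and 100% = substrate without enzyme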
Active calls of the source: *; / = no result shown.

SMILES	DNMT1 inh	LMPTP block	SUMO1 PPI mod	STEP inh	Scp1 inh	STEP conf
CCOc1ccc(C(=O)Nc2nc(C)c(C(=O)OC)s2)cc1	27	42	-41	79*	40	17
COC(=O)Nc1sc2c(c1C(N)=O)CCC(C)C2 (stereo unspecified)	1	2	2	97*	-3	80*
Cc1ccc(C(=O)N[C@H](C(=O)OCc2nnc(-c3ccccc3)o2)C(C)C)cc1	-5	1	4	-2	1	/
COc1cc(NC(=S)N2CCN(C)CC2)c(OC)cc1Cl	-5	-3	2	42*	-2	28*
Cc1cccc(C)c1NC(=O)c1csc([C@H]2C[C@H](O)[C@@H](CO)O2)n1	4	-1	-3	0	/	/
COCCNc1nc(Oc2ccc(C(N)=O)cc2)c2sccc2n1	8	3	1	-1	/	/
O=C1Nc2c(Cl)cccc2C1=O	-23	1	-2	4	/	/
Cc1ccc(NC(=O)C(c2ccccc2)N2CCN(CC(=O)N3CCOCC3)CC2)cc1Cl (stereo unspecified)	23	7	0	46*	48	-10
CCN(C(=O)C(C)Sc1ccc(S(=O)(=O)N2CCOCC2)cn1)c1ccccc1 (stereo unspecified)	2	-1	0	0	-5	/
Cc1ccc(SCCN2CCN(CC(C)C)CCC2=O)cc1	-4	0	6	2	-9	/
COc1ccc(NC(=S)N(CCC(C)C)C2CCN(C(C)C)CC2)cc1Cl	2	2	1	98*	-6	79*
O=C(O)c1cccc(S(=O)(=O)NNc2ccccc2C(F)(F)F)c1	9	6	88*	44*	28	9
CC(C)C[C@H](NC(=O)[C@H](Cc1ccccc1)n1c(=O)[nH]c2ccccc2c1=O)C(=O)N1CCC[C@H]1C(=O)O	0	-2	4	2	10	/
CCC(CC)c1nnc(NC(=O)c2cc(C(=O)OC)cc([N+](=O)[O-])c2)s1	7	1	-17	97*	-9	69*
O=C(/C=C/c1ccc(Cl)cc1)N1CCN(Cc2ccccc2)CC1	-2	-1	-11	-1	-6	/
C=CCc1cc(Cl)ccc1OCCCn1ccnc1	0	0	5	1	-6	/
Cc1cc(N2CCN(C(=O)c3ccco3)CC2)c2ccccc2n1	0	7	0	71*	-19	0
COc1ccc(CNC(=O)C(C)OC(=O)C23CC4CC(CC(O)(C4)C2)C3)cc1 (stereo unspecified)	0	-1	2	97*	-5	-3
CC(C)N(C)CCOC(=O)c1ccccc1Br	21	-2	3	78*	-2	-4
CC(C)(C)C1CCC(OCC(O)CN2CCCC2)CC1 (stereo unspecified)	0	-1	0	3	-9	/
NS(=O)(=O)c1ccc(NC(=S)NC2CCCCC2)cc1	0	0	0	60*	1	24
S=C(c1cn(CCOc2ccccc2)c2ccccc12)N1CCCC1	-3	2	-3	97*	9	63*
CN(CC(=O)Nc1cc(Cl)cc(Cl)c1)Cc1cccs1	-2	-2	1	0	-2	/
COc1ccc(-c2cc(=O)c3ccc(O)cc3o2)cc1OC	0	-1	-1	0	/	/
CCCCC(=O)Nc1ccc2c(c1)nc(CCN1CCOCC1)n2C	-1	0	0	46*	-10	17
NS(=O)(=O)c1ccc(NC(=S)N2CCC(Cc3ccccc3)CC2)cc1	2	3	5	80*	-6	31*
CSC(=S)N/N=C(\C)c1ccc(Br)cc1	-4	3	-4	3	13	/
